For seven compounds, IC50 and Selectivity index results are on record in ChEMBL document CHEMBL1148485, “Synthesis and biological evaluation of new selective cytotoxic cyclolignans derived from podophyllotoxin” (J Med Chem, 2004).

One assay concerns SK-MEL-28. Nature of the assay: Tested in vitro for antineoplastic activity against MEL-28 (human melanoma) tumor cell line. In kind it is functional, cell-based. The essentials: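 MEL-28 cells seeded at 2 × 10^4 cells/well in MEM–10% FCS containing graded compound concentrations. Incubated 4 days at 37 °C, 10% CO2, 98% humidity. Stained with crystal violet and inhibition judged against untreated controls, which were kept in exponential growth. Mean of duplicate wells.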

The next assay deals with A549. Briefly: In vitro cytotoxicity against A-549 (human lung carcinoma) cell line. The assay is classed as functional, cell-based. The conditions noted are these: Homo sapiens, A549.
A further assay concerns HT-29. Nature of the assay: In vitro cytotoxicity against HT-29 (human colon carcinoma) cell line. In kind it is functional, cell-based. The conditions noted are these: Homo sapiens, HT-29.
A short description of assay [1]: Selectivity index is the ratio of IC50 of P-388 cell line to that of HT-29. In kind it is functional.
The next assay relates to P388. Briefly: Tested in vitro for antineoplastic activity against P-388 (lymphoid neoplasm from DBA/2 mouse) tumor cell line. In kind it is functional, cell-based. The essentials: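 P-388 cells seeded at 1 × 10^4 cells/well in MEM–10% FCS containing graded compound concentrations. Incubated 4 days at 37 °C, 10% CO2, 98% humidity. Inhibition scored by inverted microscopy against untreated controls, which were kept in exponential growth. Mean of duplicate wells.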

For `COC(=O)[C@@H]1C(/C=N/c2nccs2)=Cc2cc3c(cc2C1c1cc(OC)c(OC)c(OC)c1)OCO3` (some centres not stated), the IC50 in the assay with SK-MEL-28 was 250 nM; with A549, 250 nM; in the assay on HT-29, 25 nM; with P388, 200 nM. Moreover, in assay [1], the Selectivity index is listed as 8.

For `COC(=O)[C@@H]1C(C=O)=Cc2c(cc3c(c2OC)OCO3)[C@H]1c1cc(OC)c(OC)c(OC)c1`, the figures for the IC50 in the assay on A549, in the assay on HT-29 and with P388 were 220 nM, 20 nM and 1100 nM, respectively. In addition, in assay [1], the Selectivity index turned out to be 55.

Take `COC(=O)[C@@H]1C(/C=N/CCO)=Cc2cc3c(cc2C1c1cc(OC)c(OC)c(OC)c1)OCO3` (some centres not stated): the IC50 was 210 nM with SK-MEL-28, 110 nM with A549, 21 nM with HT-29 and 210 nM in the assay with P388. Moreover, in assay [1], the Selectivity index came out at 10.

As for `CCCCCC/N=C/C1=Cc2cc3c(cc2C(c2cc(OC)c(OC)c(OC)c2)[C@@H]1C(=O)OC)OCO3` (some centres not stated), the IC50 was determined as 490 nM with SK-MEL-28, 200 nM in the assay on A549, 20 nM with HT-29 and 2000 nM in the assay on P388. In addition, the Selectivity index in assay [1] is 100.

As for `COC(=O)[C@@H]1C(/C=N/C2CCCCC2)=Cc2cc3c(cc2C1c1cc(OC)c(OC)c(OC)c1)OCO3` (some centres not stated), the IC50 in the assay on SK-MEL-28 stood at 490 nM; in the assay with A549 it was 250 nM; in the assay on HT-29, 25 nM; in the assay with P388 it was 2000 nM. Further, the Selectivity index in assay [1] was found to be 80.

As to `COC(=O)[C@@H]1C(/C=N/c2cncnc2N)=Cc2cc3c(cc2C1c1cc(OC)c(OC)c(OC)c1)OCO3` (some centres not stated), the IC50 in the assay with SK-MEL-28 came to 1000 nM; in the assay with A549, 23 nM; in the assay on HT-29, 23 nM; with P388, 1900 nM. In addition, the Selectivity index in assay [1] turned out to be 83.

`COC(=O)[C@@H]1C(/C=N/c2ccccc2O)=Cc2cc3c(cc2C1c1cc(OC)c(OC)c(OC)c1)OCO3` (some centres not stated): the results for the IC50 in the assay with SK-MEL-28, with A549 and in the assay with HT-29 were above 9700 nM, above 9700 nM and 970 nM, respectively.

In general, IC50 refers to the midpoint of a concentration-inhibition curve. A low value points to higher potency.
